Read-outs that look alike come from different tables or passages of the source.

Data set [1] has as its target T1, 5-LOX (Rattus norvegicus, UniProt P12527).
T1 sequence (P12527 1-673): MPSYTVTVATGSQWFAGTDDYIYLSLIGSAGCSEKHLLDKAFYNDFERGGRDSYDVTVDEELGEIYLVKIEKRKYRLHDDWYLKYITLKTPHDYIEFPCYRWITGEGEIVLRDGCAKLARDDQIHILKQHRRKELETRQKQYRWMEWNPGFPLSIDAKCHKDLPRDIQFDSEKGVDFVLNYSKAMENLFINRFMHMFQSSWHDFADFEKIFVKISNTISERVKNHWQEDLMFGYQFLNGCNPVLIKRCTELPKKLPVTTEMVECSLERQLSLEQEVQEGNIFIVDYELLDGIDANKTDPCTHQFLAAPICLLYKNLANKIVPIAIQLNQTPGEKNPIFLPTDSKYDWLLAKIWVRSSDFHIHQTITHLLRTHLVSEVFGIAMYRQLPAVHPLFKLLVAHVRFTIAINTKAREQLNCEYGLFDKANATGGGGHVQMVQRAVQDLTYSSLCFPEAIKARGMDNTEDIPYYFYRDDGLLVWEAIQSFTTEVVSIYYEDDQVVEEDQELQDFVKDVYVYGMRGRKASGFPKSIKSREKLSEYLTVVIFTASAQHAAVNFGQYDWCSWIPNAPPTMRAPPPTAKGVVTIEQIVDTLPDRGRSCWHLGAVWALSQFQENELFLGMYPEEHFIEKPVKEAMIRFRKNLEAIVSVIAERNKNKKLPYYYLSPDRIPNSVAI
Nature of the data set: Inhibition of 5-LOX product synthesis. It counts as cell-based. Particulars: for IC50: rat peritoneal polymorphonuclear leukocytes; for inhibition at 5 µM: PMNL, read-out: Inhibition at 5 μmol/L (%).

In data set [2] the test system is HT22 cells. Nature of the data set: Glutamate-induced oxidative toxicity in HT22 neuronal cells, MTT assay. Particulars: glutamate 5 mmol/L, 24 h, 4e at 1–100 μmol/L. It counts as cell-based, mouse. On the technique in general: Formazan colour is commonly taken as a measure of viable cells.
The test system of data set [3] is BV2 cells. Put plainly: LPS-induced nitric oxide. As to conditions: LPS 200 ng/mL, 4e at 10, 50 or 100 μmol/L, 24 h. In kind it is cell-based, mouse. In short, it runs like this:
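Mouse BV2 microglia grown in DMEM with 10% FBS and penicillin-streptomycin (100 μg/mL) at 37 °C, 5% CO2. Cells trypsinized and seeded at 2×10^4 cells/well; 24 h later, test compound added with or without LPS (200 ng/mL). Supernatants collected after 24 h exposure, mixed with equal volume of Griess reagent, and nitrite read at 570 nm.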

Data set [4] has as its target T2, 5-LOX (Homo sapiens, UniProt P09917).
T2 sequence (P09917 1-674): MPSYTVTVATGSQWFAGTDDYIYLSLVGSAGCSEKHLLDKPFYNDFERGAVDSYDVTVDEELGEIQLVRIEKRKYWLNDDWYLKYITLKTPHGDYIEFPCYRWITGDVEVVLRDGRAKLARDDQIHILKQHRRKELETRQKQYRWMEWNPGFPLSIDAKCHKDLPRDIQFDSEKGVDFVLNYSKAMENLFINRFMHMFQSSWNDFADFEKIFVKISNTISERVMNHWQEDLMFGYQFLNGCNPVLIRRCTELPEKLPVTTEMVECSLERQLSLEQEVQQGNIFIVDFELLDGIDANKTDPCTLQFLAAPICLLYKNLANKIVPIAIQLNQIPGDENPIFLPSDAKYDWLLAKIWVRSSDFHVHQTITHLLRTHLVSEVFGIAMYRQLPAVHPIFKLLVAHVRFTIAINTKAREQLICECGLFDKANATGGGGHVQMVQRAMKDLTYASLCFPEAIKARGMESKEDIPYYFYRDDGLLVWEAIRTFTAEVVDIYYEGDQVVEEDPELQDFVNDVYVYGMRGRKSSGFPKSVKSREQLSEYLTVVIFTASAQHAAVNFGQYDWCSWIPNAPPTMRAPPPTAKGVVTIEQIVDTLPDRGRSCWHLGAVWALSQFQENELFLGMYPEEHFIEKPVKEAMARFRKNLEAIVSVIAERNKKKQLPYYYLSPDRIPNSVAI
Put plainly: Cell-free 5-LOX enzymatic assay. In kind it is biochemical.

Data set [5] concerns BV2 cells. Nature of the data set: BV2 cell viability, MTT assay. It counts as cell-based, mouse. As to conditions: tested concentrations 10, 50, 100 μmol/L, with or without LPS.
For data set [6], the target named is T2, 5-LOX. Nature of the data set: Inhibition of 5-LOX product synthesis. In kind it is cell-based.
The test system of data set [7] is mouse MCAO model. As to conditions: in vivo, ip, 50 mg/kg.

Regarding `CC(C)(C)c1cc(NC(=O)c2cc(-c3ccc4c(c3)OCO4)n(-c3ccc(S(N)(=O)=O)cc3)n2)cc(C(C)(C)C)c1O` [4e, N-(3,5-di-tert-butyl-4-hydroxyphenyl)-5-(benzo [1, 3]dioxol-5-yl)-1-(4-amino-sulfonylphenyl)-1H-pyrazole-3-carboxamide], the values for the IC50 in data set [1] (IC50 PMNL), in data set [4] and in data set [6] were 690 nM, 133 ± 14 nM and 1080 nM, respectively. Besides, the inhibition at 5 µM in data set [1] is 90.1%. Further, in data set [2], the “Glutamate-induced HT22 cell death (MTT)” value was “remarkably reduced glutamate-induced HT22 cell death”. The “LPS-induced generation of NO” value in data set [3] was “remarkably attenuated”. In addition, in data set [5], the “Cell viability of BV2 cells (MTT)” value is given as “did not reduce the viabilities of BV2 cells”. In addition, the “Cortical, striatal and hemispheric infarct volumes” value in data set [7] is “significantly decreased cortical, striatal and hemispheric infarct volumes”.
As for `CC(C)(C)c1cc(NC(=O)c2cc(-c3ccc(C(F)(F)F)cc3)n(-c3ccc(S(C)(=O)=O)cc3)n2)cc(C(C)(C)C)c1O` [5i, N-(3,5-di-tert-butyl-4-hydroxyphenyl)-1-(4-methylsulfonylphenyl)-5-p-tri-fluoromethylphenyl-1H-pyrazole-3-carboxamide], the “Inhibition at 5 μmol/L (%)” value in data set [1] (rat PMNLs, 5 μmol/L, mean of three determinations) is recorded as 69.6%. Besides, the IC50 turned out to be 800 nM in data set [1] (read-out: IC50 PMNL); 127 ± 29 nM in data set [4] (read-out: IC50 Enzymatic assay, cell-free, human 5-LOX, triplicate); 1130 nM in data set [6] (read-out: IC50 HWB, human whole blood).
Regarding `Cc1ccc(-c2cc(C(=O)Nc3cc(C(C)(C)C)c(O)c(C(C)(C)C)c3)nn2-c2ccc(F)cc2)cc1` [6b, N-(3,5-di-tert-butyl-4-hydroxyphenyl)-1-(4-fluorophenyl)-5-p-tolyl-1H-pyrazole-3-carboxamide], the IC50 in data set [1] (IC50 PMNL) amounted to 820 nM; in data set [4], 327 ± 22 nM; in data set [6], 10200 nM. For the same compound, the inhibition at 5 µM in data set [1] worked out at 83.7%.

What is called IC50 is the concentration that inhibits the measured activity by half. In general, Inhibition refers to the percentage by which the read-out fell short of the control.

These data come from publication PMC4724694 (Acta Pharmaceutica Sinica. B, 2016).
